The record followed here is ChEMBL document CHEMBL5678801, “A benzothiophene inhibitor of mitogen-activated protein kinase-activated protein kinase 2 inhibits tumor necrosis factor alpha production and has oral anti-inflammatory efficacy in acute and chronic models of inflammation” (J Pharmacol Exp Ther, 2010).

Data set [1] concerns the target MAP kinase-activated protein kinase 2 (Homo sapiens, UniProt P49137).
Data set [2] in a line: Cmax in Sprague-Dawley rat at 3 mg/kg, po measured upto 24 hrs by […] analysis. Format: ADME, organism-based. The conditions noted are these: in vivo. In outline: (§1)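 Male Sprague-Dawley rats (275-300 g), carotid-catheterized and acclimated overnight. Dosing was i.v. at 1 mpk (n=2) in 70% saline/20% PEG-400/10% ethanol, or oral at 3 mpk (n=3) as a suspension in 0.5% HPMC/Tween. Plasma drug was measured by LC-MS/MS. Cmax and Tmax were read from individual profiles. t½ came from the terminal log-linear slope and AUC by the linear trapezoidal rule. CL = dose/AUC0-∞, Vdss = CL×MRT, F = dose-normalized AUC po/iv.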

Data set [3] addresses Receptor-interacting serine/threonine-protein kinase 2 (Homo sapiens, UniProt O43353). Description: Inhibition of RIPK2 (unknown origin). An outline of the steps: (§2)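 Kinase panel: 200 kinases were first screened at 1 μM inhibitor for percent inhibition. Those above 50% inhibition were then titrated for IC50. MgATP was fixed at the Km(app) determined for each enzyme.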
Data set [4] in a line: Inhibition of MK2 activity in LPS induced human U937 cells preincubated with compound for 1 hr followed by LPS induction and measured after 30 mins by Western blot analysis. The conditions noted are these: u-937. The data set is classed as functional, cell-based. An outline of the steps: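 U937 cells were pretreated with compound for 1 h, then stimulated with LPS 100 ng/ml for 30 min at 37°C. Lysates were run on SDS-PAGE and Western blotted for p-Ser78-HSP27 and total HSP27, detected with fluorescent secondary antibodies and LiCor scanning. The phospho/total ratio was expressed against the LPS-only control. Single experiment repeated three times. 4-parameter fit.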
Background: A western blot detects proteins with antibodies after separation by electrophoresis.

Data set [5] deals with Rattus norvegicus. In words: Antiinflammatory activity in acute LPS induced TNF-alpha production in Lewis rat model administered via oral dose pretreated for 4 hrs followed by LPS stimulation and measured after 90 mins […]. Format: functional. The conditions noted are these: 5.5 h, time 330 min. An outline of the steps:
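Male Lewis rats (225-250 g, 5 per group) were fasted 18 h, then dosed orally at 0.2-60 mg/kg as a suspension in 0.5% methylcellulose/0.025% Tween 20. LPS 1 mg/kg was given i.v. 4 h later. Blood was taken by cardiac puncture 90 min after LPS. Serum TNFα was read by ELISA and drug by LC-MS/MS, three independent experiments. 4-parameter fit. Unbound values were corrected with measured rat plasma protein binding.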

The target in data set [6] is MAP kinase-activated protein kinase 3 (Homo sapiens, UniProt Q16644). In words: Inhibition of recombinant MK3 (unknown origin) expressed in Escherichia coli using KKKALSRQLSVAA as substrate incubated for 1 hr followed by substrate addition in presence of ATP. An outline of the steps: (§3)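 Recombinant kinase first activated with activated p38α (1:50 molar ratio) and 250 μM ATP for 1 hr at 30°C. Activity measured by 33P-labelled product peptide, separated by ion exchange. MgATP fixed at the Km(app) determined for each enzyme. IC50 values from duplicate experiments.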
Chain of MAP kinase-activated protein kinase 3 (Q16644 whole entry): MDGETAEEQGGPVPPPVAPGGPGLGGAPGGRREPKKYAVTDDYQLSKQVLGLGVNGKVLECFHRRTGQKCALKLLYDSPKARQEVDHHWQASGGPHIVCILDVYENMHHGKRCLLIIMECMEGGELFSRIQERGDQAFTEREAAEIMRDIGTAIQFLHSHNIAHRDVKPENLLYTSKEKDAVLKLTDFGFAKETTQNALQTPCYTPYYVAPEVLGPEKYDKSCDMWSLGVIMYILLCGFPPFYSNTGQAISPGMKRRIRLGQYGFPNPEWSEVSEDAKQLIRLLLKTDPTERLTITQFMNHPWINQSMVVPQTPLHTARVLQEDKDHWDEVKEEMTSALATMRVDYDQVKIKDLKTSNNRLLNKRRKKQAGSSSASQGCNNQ

Data set [7] can be described thus: Inhibition of TNF-alpha production in LPS-induced human U-937 cells preincubated with compound for 1 hr followed by LPS induction and measured after 4 hrs by MSD analysis. The data set is classed as functional, cell-based. An outline of the steps:
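U937 cells were pretreated with compound for 1 h (<1% DMSO final), then stimulated with LPS 100 ng/ml at 37°C. Media TNFα was read at 4 h by MSD electrochemiluminescence. Three separate experiments in duplicate, mean ±S.E.M. IC50 by 4-parameter nonlinear regression.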

The target of data set [8] is T1, MAP kinase-activated protein kinase 5 (Homo sapiens, UniProt Q8IW41).
T1 sequence (Q8IW41 whole entry): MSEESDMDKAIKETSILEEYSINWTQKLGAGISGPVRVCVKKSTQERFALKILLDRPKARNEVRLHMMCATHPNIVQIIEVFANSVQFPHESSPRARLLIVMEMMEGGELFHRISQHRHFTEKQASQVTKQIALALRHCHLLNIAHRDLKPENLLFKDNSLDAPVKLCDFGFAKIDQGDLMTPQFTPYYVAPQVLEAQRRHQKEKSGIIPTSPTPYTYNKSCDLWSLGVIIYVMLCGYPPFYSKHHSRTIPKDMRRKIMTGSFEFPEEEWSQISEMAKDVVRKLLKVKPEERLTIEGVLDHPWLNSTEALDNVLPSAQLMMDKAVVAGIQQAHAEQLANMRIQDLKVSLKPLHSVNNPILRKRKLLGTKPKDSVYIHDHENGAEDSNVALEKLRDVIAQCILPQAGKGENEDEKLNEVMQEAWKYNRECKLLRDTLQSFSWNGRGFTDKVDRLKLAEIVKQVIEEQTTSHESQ
In words: Inhibition of recombinant PRAK (unknown origin) expressed in Escherichia coli using KKKALSRQLSVAA as substrate incubated for 1 hr followed by substrate addition in presence of ATP. An outline of the steps:
as §3

Data set [9] is described as follows: Tmax in Sprague-Dawley rat measured upto 24 hrs by […] analysis. Format: ADME. The conditions noted are these: in vivo. An outline of the steps:
as §1

The nature of data set [10]: Inhibition of IL-1 beta production in LPS induced human PBMC cells preincubated with compound for 1 hr followed by LPS induction and measured after 16 hrs by MSD analysis. Format: functional, cell-based. In outline:
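Human PBMCs were pretreated with compound for 1 h (<1% DMSO final), then stimulated with LPS 100 ng/ml at 37°C. Cytokines in culture media were read by MSD 4-plex: TNFα at 4 h; IL-1β, IL-6 and IL-8 at 16 h. Data are means ±S.E.M. of two independent experiments in duplicate, three donors. IC50 by 4-parameter nonlinear regression.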

Data set [11] concerns the target T2, Phosphorylase b kinase gamma catalytic chain, liver/testis isoform (Homo sapiens, UniProt P15735).
T2 sequence (P15735 whole entry): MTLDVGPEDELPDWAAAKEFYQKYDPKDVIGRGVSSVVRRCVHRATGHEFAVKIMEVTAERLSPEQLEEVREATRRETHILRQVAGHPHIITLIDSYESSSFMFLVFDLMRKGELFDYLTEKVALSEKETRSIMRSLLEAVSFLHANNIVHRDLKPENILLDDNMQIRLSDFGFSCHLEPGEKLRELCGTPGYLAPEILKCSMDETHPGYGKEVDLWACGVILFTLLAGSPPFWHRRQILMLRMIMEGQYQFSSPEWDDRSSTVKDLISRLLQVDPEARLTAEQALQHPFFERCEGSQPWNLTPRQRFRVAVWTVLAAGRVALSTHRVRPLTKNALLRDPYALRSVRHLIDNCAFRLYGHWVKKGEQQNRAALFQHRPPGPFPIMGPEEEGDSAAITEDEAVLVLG
In words: Inhibition of PhKgamma2 (unknown origin). In outline: as §2

Data set [12] can be described thus: Inhibition of MK2 activity in LPS induced human Whole blood cell preincubated with compound for 1 hr followed by LPS induction and measured after 30 mins by Dissociation enhanced lanthanide fluoro-immuno assay. The data set is classed as functional, cell-based. In outline: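 Whole blood was stimulated with LPS 100 ng/ml for 30 min. Phospho-Ser82 HSP27 and total HSP27 in lysates were read by DELFIA immunoassay.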

For data set [13], the species on record is Rattus norvegicus. Description: Inhibition of rat MK2 assessed as unbound fraction.
The nature of data set [14]: Cytotoxicity against human Whole blood cell assessed as reduction in cell viability at upto 20 uM. Format: toxicity, cell-based.

Chain of MAP kinase-activated protein kinase 2 (P49137 whole entry, looked up): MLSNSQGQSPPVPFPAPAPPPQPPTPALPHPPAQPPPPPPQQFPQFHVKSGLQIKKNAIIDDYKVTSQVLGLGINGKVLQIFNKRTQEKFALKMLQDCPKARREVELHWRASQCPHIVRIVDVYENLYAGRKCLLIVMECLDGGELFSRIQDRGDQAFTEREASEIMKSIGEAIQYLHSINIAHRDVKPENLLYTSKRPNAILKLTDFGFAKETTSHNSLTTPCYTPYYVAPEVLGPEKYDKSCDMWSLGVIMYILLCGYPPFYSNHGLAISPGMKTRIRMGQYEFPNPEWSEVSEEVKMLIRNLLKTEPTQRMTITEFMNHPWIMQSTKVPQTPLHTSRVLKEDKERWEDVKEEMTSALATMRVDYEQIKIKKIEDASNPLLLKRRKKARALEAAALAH
Chain of Receptor-interacting serine/threonine-protein kinase 2 (O43353 whole entry): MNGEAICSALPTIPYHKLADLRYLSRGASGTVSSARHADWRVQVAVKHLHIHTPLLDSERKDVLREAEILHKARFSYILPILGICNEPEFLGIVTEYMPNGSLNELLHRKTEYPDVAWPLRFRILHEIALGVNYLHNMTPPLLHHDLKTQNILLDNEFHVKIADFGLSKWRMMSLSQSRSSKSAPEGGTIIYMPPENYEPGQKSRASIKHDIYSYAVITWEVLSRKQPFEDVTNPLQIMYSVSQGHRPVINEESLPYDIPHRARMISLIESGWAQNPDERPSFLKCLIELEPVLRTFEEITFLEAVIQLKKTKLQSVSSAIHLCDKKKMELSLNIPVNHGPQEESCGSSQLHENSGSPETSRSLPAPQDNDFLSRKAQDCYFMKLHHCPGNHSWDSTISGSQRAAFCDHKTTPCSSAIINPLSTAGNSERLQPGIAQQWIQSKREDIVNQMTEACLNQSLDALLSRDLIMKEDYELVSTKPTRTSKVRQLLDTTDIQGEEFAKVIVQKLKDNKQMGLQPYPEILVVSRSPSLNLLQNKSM

Take `Cc1ccc(-c2ccc3c(ccc4sc5c(c43)NC[C@@H](C)NC5=O)n2)cn1`: the fIC50 in data set [1] was 126 nM. The Cmax (commonly the maximum level reached in the sampled fluid or tissue) in data set [2] was 660 nM. For the same compound, the IC50 (as a rule, the concentration that gives 50% inhibition) in data set [3] is 590 nM; in [4], 201 nM; in [6] it was 53 nM; in data set [7], 159 nM; in data set [8] it was 5 nM; in data set [10], 2780 nM. The figures for the IC50 in data set [11] and in [12] were 528 nM and 1600 nM, respectively. Besides, the 50% effective dose (ED50) (as a rule, the midpoint of the dose-response relation) in data set [5] worked out at 6.9 mg/kg. The ED80 in data set [5] was 19 mg/kg. The Tmax (commonly the time at which the peak concentration occurs) in data set [9] was 10.2 min. In addition, in [13], the fEC50 came to 110 nM. In addition, the Activity result in data set [14] was “Non-Toxic”.
